Counter-ions that a name gives are not always drawn.
test system: Mus musculus; assay: Antiinflammatory activity against ICR mouse ear edema model assessed as inhibition of xylene-induced edema at 100 mg/kg, po administered 30 mins prior to xylene challenge measured after 2 hrs relative to vehicle-treated control; format: functional
Outline: (§1)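 Male ICR mice (18-20 g), 12/12 h light/dark, free food and water, acclimated 1 day; groups of twelve. Test agents were given by oral gavage as suspensions in 0.5% CMC, with CMC alone as vehicle control, 30 min before xylene was applied to both surfaces of the right ear; the left ear served as control. At 2 h, mice were decapitated and 8.0 mm ear biopsies were punched and weighed; edema = right minus left weight.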

Structure (SMILES) | inhibition in vivo at 100 mg/kg
CC(=O)Oc1ccccc1C(=O)O [ASPIRIN] | 89.5%

test system: Mus musculus; assay: Antiinflammatory activity against ICR mouse ear edema model assessed as inhibition of xylene-induced edema at 0.1 umol/kg, po administered 30 mins prior to xylene challenge measured after 2 hrs relative to vehicle-treated control; format: functional; outline: as §1

Structure (SMILES) | inhibition in vivo at 0.1 µmol/kg
CC[C@H](C)[C@H](NCCC1OCC(C)(C)CO1)C(=O)N[C@H]1C(O)O[C@H](CO)[C@@H](O)[C@@H]1O (some centres not stated) | 44.3%

test system: Mus musculus; assay: Antiinflammatory activity against ICR mouse ear edema model assessed as inhibition of xylene-induced edema at 1 umol/kg, po administered 30 mins prior to xylene challenge measured after 2 hrs relative to vehicle-treated control; format: functional; outline: as §1

Structure (SMILES) | inhibition in vivo at 1 µmol/kg
CC[C@H](C)[C@H](NCCC1OCC(C)(C)CO1)C(=O)N[C@H]1C(O)O[C@H](CO)[C@@H](O)[C@@H]1O (some centres not stated) | 70.8%

test system: Mus musculus; assay: Antiinflammatory activity against ICR mouse ear edema model assessed as inhibition of xylene-induced edema at 10 umol/kg, po administered 30 mins prior to xylene challenge measured after 2 hrs relative to vehicle-treated control; format: functional; outline: as §1

Structure (SMILES) | inhibition in vivo at 10 µmol/kg
CC1(C)COC(CCN[C@@H](Cc2c[nH]c3ccccc23)C(=O)N[C@H]2[C@@H](OCc3ccccc3)O[C@H](COCc3ccccc3)[C@@H](OCc3ccccc3)[C@@H]2OCc2ccccc2)OC1 | 80.1%
CC(C)C[C@H](NCCC1OCC(C)(C)CO1)C(=O)N[C@H]1[C@@H](OCc2ccccc2)O[C@H](COCc2ccccc2)[C@@H](OCc2ccccc2)[C@@H]1OCc1ccccc1 | 76.7%
N[C@H]1C(O)O[C@H](CO)[C@@H](O)[C@@H]1O (some centres not stated) [GLUCOSAMINE HYDROCHLORIDE] | 64.3%
C[C@H](NCCC1OCC(C)(C)CO1)C(=O)N[C@H]1[C@@H](OCc2ccccc2)O[C@H](COCc2ccccc2)[C@@H](OCc2ccccc2)[C@@H]1OCc1ccccc1 | 90.3%
CC[C@H](C)[C@H](NCCC1OCC(C)(C)CO1)C(=O)N[C@H]1C(O)O[C@H](CO)[C@@H](O)[C@@H]1O (some centres not stated) | 88.7%
C[C@H](NCCC1OCC(C)(C)CO1)C(=O)N[C@H]1C(O)O[C@H](CO)[C@@H](O)[C@@H]1O (some centres not stated) | 86.8%
CC1(C)COC(CCN[C@@H](Cc2ccccc2)C(=O)N[C@H]2C(O)O[C@H](CO)[C@@H](O)[C@@H]2O)OC1 (some centres not stated) | 81.9%
CC(=O)OC[C@H]1O[C@H](OC(C)=O)[C@H](NC(=O)[C@H](C)NCCC2OCC(C)(C)CO2)[C@@H](OC(C)=O)[C@@H]1OC(C)=O | 84.2%
CC(=O)OC[C@H]1O[C@H](OC(C)=O)[C@H](NC(=O)[C@H](CC(C)C)NCCC2OCC(C)(C)CO2)[C@@H](OC(C)=O)[C@@H]1OC(C)=O | 86.6%
CC(C)[C@H](NCCC1OCC(C)(C)CO1)C(=O)N[C@H]1C(O)O[C@H](CO)[C@@H](O)[C@@H]1O (some centres not stated) | 85.1%
CC1(C)COC(CCN[C@@H](Cc2ccccc2)C(=O)N[C@H]2[C@@H](OCc3ccccc3)O[C@H](COCc3ccccc3)[C@@H](OCc3ccccc3)[C@@H]2OCc2ccccc2)OC1 | 87.1%
CC[C@H](C)[C@H](NCCC1OCC(C)(C)CO1)C(=O)N[C@H]1[C@@H](OC(C)=O)O[C@H](COC(C)=O)[C@@H](OC(C)=O)[C@@H]1OC(C)=O | 79.8%
CC(=O)OC[C@H]1O[C@H](OC(C)=O)[C@H](NC(=O)[C@@H](NCCC2OCC(C)(C)CO2)C(C)C)[C@@H](OC(C)=O)[C@@H]1OC(C)=O | 70.6%
CC(=O)OC[C@H]1O[C@H](OC(C)=O)[C@H](NC(=O)[C@H](Cc2ccccc2)NCCC2OCC(C)(C)CO2)[C@@H](OC(C)=O)[C@@H]1OC(C)=O | 86.8%
CC[C@H](C)[C@H](NCCC1OCC(C)(C)CO1)C(=O)N[C@H]1[C@@H](OCc2ccccc2)O[C@H](COCc2ccccc2)[C@@H](OCc2ccccc2)[C@@H]1OCc1ccccc1 | 81.6%
CC(C)[C@H](NCCC1OCC(C)(C)CO1)C(=O)N[C@H]1[C@@H](OCc2ccccc2)O[C@H](COCc2ccccc2)[C@@H](OCc2ccccc2)[C@@H]1OCc1ccccc1 | 86.2%
CC(=O)OC[C@H]1O[C@H](OC(C)=O)[C@H](NC(=O)[C@H](Cc2c[nH]c3ccccc23)NCCC2OCC(C)(C)CO2)[C@@H](OC(C)=O)[C@@H]1OC(C)=O | 80.7%
CC(C)C[C@H](NCCC1OCC(C)(C)CO1)C(=O)N[C@H]1C(O)O[C@H](CO)[C@@H](O)[C@@H]1O (some centres not stated) | 81.8%
CC1(C)COC(CCN[C@@H](Cc2c[nH]c3ccccc23)C(=O)N[C@H]2C(O)O[C@H](CO)[C@@H](O)[C@@H]2O)OC1 (some centres not stated) | 80.3%

— ChEMBL document CHEMBL3407373, “Design, synthesis and evaluation of a novel class of glucosamine mimetic peptides containing 1,3-dioxane” (2015)
